This note sets out measurements from ChEMBL document CHEMBL4837210 (Eur J Med Chem, 2021).

Test [1] has as its system Bacillus pumilus. As to the kind of experiment: Ratio of MBC to MIC against penicillin-susceptible Bacillus pumilus CMCC 63202. Type of test: functional. The essentials:
(§1)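 MBC/MIC ratio from the broth microdilution MIC (24 h, 37 °C, MH broth) and the MBC (clear wells subcultured on tryptic soy agar, 24 h). A ratio ≤4 is read as bactericidal per CLSI.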

In test [2] the test system is Bacillus pumilus. As to the kind of experiment: Antibacterial activity against penicillin-susceptible Bacillus pumilus CMCC 63202 assessed as bacterial growth inhibition by broth dilution method. In kind it is functional. To be noted: time 24 hrs. The essentials: (§2)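 Broth microdilution in Mueller Hinton broth. A 0.5 McFarland suspension was diluted tenfold, giving an inoculum of 1.5 × 10⁷ cfu/mL. This was added to 2-fold serial compound dilutions from […]. Plates were incubated aerobically at 37 °C for 24 h. MIC was the lowest concentration with no visible turbidity.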

The next test relates to Bacillus subtilis. In words: Ratio of MBC to MIC against penicillin-susceptible Bacillus subtilis ATCC 9372. In kind it is functional. The procedure, abridged: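 Ratio of MBC to MIC, both measured by broth microdilution in MH broth (37 °C, 24 h); MBC was scored by subculturing clear wells onto tryptic soy agar for 24 h. Following CLSI, a ratio of 4 or less counts as bactericidal.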

Another test deals with Streptococcus pyogenes. In words: Antibacterial activity against erythromycin-resistant Streptococcus pyogenes 2 assessed as bacterial growth inhibition incubated for 24 hrs by CLSI protocol based broth microdilution method. In kind it is functional. (In general: Dilution methods test growth across graded concentrations, often in twofold steps.)
Test [3] deals with Staphylococcus aureus. In words: In vivo antibacterial activity against […] Staphylococcus aureus ATCC 25923 infected in Kunming mouse assessed as reduction in bacterial load at 25 mg/kg, ip administered 1 hr post bacterial infection and measured after 1 hr post compound treatment. Type of test: functional, organism-based. The essentials:
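Kunming mice (~25 g, 6 per group) infected intravenously with 6 × 10⁷ CFU S. aureus ATCC25923 in 0.2 mL saline. About 1 h later, 1, 5 or 25 mg/kg was given intraperitoneally in 0.5 mL vehicle, with linezolid as reference. Orbital blood (100 µL) was taken before and 1 h after treatment, spread on MH agar and counted after 24 h.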

Test [4] relates to Staphylococcus epidermidis. As to the kind of experiment: Antibacterial activity against penicillin-resistant Staphylococcus epidermidis assessed as inhibition of bacterial growth measured by broth microdilution method. The following applies: time 24 hrs. In kind it is functional.
The test system of test [5] is Staphylococcus aureus. In words: Antibacterial activity against erythromycin-susceptible Staphylococcus aureus ATCC 25923 assessed as bacterial growth inhibition incubated for 24 hrs by CLSI protocol based broth microdilution method. Type of test: functional.
The subject of test [6] is Staphylococcus aureus. In words: Ratio of MBC to MIC against erythromycin-susceptible Staphylococcus aureus ATCC 25923. Type of test: functional. The essentials: as §1
For test [7], the system named is Staphylococcus aureus. As to the kind of experiment: Bactericidal activity against […] Staphylococcus aureus ATCC 25923 assessed as reduction in colony forming unit at 0.5 times MIC by time kill assay. In kind it is functional, organism-based. The procedure, abridged:
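Samples at 0, 3, 6, 9, 12 and 24 h were serially diluted in MH broth and plated on tryptic soy agar. CFU/mL from colony counts after 24 h at 37 °C.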

The target in test [8] is T1, Cell division protein FtsZ (Bacillus subtilis) (UniProt A5Z1V5).
T1 sequence (whole entry): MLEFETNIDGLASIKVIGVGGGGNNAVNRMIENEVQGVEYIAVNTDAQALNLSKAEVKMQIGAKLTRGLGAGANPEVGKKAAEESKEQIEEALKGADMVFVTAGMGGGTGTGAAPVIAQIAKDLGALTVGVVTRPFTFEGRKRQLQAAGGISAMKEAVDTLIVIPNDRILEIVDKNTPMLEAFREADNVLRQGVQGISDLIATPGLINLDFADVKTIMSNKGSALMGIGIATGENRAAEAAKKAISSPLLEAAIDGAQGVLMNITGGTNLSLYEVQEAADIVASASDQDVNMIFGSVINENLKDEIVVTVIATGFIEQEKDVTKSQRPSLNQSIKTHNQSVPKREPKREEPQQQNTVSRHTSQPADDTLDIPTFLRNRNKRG
In words: Induction of Bacillus subtilis FtsZ polymerization by fluorescence spectrophotometry. To be noted: dose 2.5-10 µg/ml, time 800.0 sec. The essentials:
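Light scattering of B. subtilis FtsZ in 20 mM Tris pH 7.4 with 20 mM KCl, 5 mM MgCl₂ and 0.01% Triton X-100. Protein was preincubated in a cuvette with vehicle (2% DMSO) or compound. GTP was added last (2 mM final), and scattering at excitation 411 nm / emission 430 nm was followed for 800 s.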

The subject of test [9] is Staphylococcus aureus. In words: Antibacterial activity against penicillin-resistant Staphylococcus aureus assessed as inhibition of bacterial growth measured by broth microdilution method. The following applies: time 24 hrs. Type of test: functional. The procedure, abridged:
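Broth microdilution MIC. A 0.5 McFarland suspension was diluted 10-fold and added at 1.5 × 10⁷ cfu/mL to 2-fold dilutions (0.125–64) in Mueller Hinton broth. Incubated aerobically 24 h at 37 °C. MIC was the lowest concentration with no visible turbidity.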

In test [10] the test system is Staphylococcus aureus. As to the kind of experiment: Bactericidal activity against penicillin-resistant Staphylococcus aureus measured after 24 hrs by CLSI protocol based method. In kind it is functional. The essentials: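 MBC after broth microdilution. After 24 h, aliquots from clear wells were plated on tryptic soy agar and incubated aerobically 24 h at 37 °C. MBC was the lowest concentration giving no colonies.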

Test [11] relates to Staphylococcus aureus. In words: Antibacterial activity against Staphylococcus aureus ATCC 25923 assessed as reduction in bacterial growth measured after 18 passages by resistance development assay relative to control. Type of test: functional. The following applies: time 24 hrs. The essentials:
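Serial-passage resistance test with S. aureus ATCC25923. Cells from wells at 0.5× MIC made the next inoculum (~10⁷ CFU/mL), and the MIC was redetermined after 24 h at 37 °C.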

Test [12] has as its system Staphylococcus epidermidis. As to the kind of experiment: Ratio of MBC to MIC against penicillin-resistant Staphylococcus epidermidis. In kind it is functional. The procedure, abridged: as §1
Test [13] relates to Enterococcus faecium. As to the kind of experiment: Antibacterial activity against vancomycin-susceptible Enterococcus faecium ATCC19434 assessed as bacterial growth inhibition incubated for 24 hrs by CLSI protocol based broth microdilution method. To be noted: ATCC19434, 24 h.
For test [14], the target named is T1, Cell division protein FtsZ (Bacillus subtilis). As to the kind of experiment: Induction of Bacillus subtilis FtsZ polymerization assessed as formation of bundling of FtsZ protofilaments at 10 ug/ml after 20 mins by transmission electron microscopic analysis. The following applies: dose 10.0 µg/ml. The essentials: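 B. subtilis FtsZ was incubated with or without compound for 20 min in Tris pH 7.4 polymerization buffer (KCl, MgCl₂, Triton X-100, GTP). Samples were applied to glow-discharged Formvar carbon-coated copper grids for 10 min, negatively stained with 1% phosphotungstic acid for 1 min, air-dried and imaged by TEM.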

Test [15] has as its system Enterococcus faecalis. As to the kind of experiment: Antibacterial activity against vancomycin-susceptible Enterococcus faecalis ATCC 29212 assessed as bacterial growth inhibition incubated for 24 hrs by CLSI protocol based broth microdilution method. Type of test: functional.
The subject of another test is Pseudomonas aeruginosa. In words: Antibacterial activity against penicillin-susceptible Pseudomonas aeruginosa ATCC27853 assessed as bacterial growth inhibition incubated for 24 hrs by CLSI protocol based broth microdilution method. In kind it is functional.
For test [16], the system named is Enterococcus faecalis. In words: Antibacterial activity against vancomycin-resistant Enterococcus faecalis ATCC 51299 assessed as bacterial growth inhibition incubated for 24 hrs by CLSI protocol based broth microdilution method. In kind it is functional.
Test [17] has as its system Enterococcus faecium. As to the kind of experiment: Antibacterial activity against vancomycin-resistant Enterococcus faecium ATCC 51559 assessed as bacterial growth inhibition incubated for 24 hrs by CLSI protocol based broth microdilution method. The following applies: ATCC 51559, 24 h.
Test [18] has as its system Staphylococcus aureus. In words: Antibacterial activity against Staphylococcus aureus assessed as inhibition of bacterial growth measured by broth microdilution method. In kind it is functional. To be noted: time 24 hrs. The essentials: as §2

Calls of active or inactive are those of the source. A value given as a limit tells only on which side of the number the result lay.

With `C[n+]1c2ccccc2c(/C=C/c2ccc(C(C)(C)C)cc2)c2ccccc21.[I-]`, the Ratio turned out to be 4 in the test on Bacillus pumilus [1], 2 in the test on Bacillus subtilis, 4 in the test with Staphylococcus aureus [6] and 1 in test [12]. In addition, the MIC in the test on Bacillus pumilus [2] was found to be 0.5 µg/mL; with Streptococcus pyogenes it was 0.25 µg/mL; in [4], 1 µg/mL; in the test with Staphylococcus aureus [5] it was 0.5 µg/mL; in the test on Staphylococcus aureus [9], 2 µg/mL; in the test on Enterococcus faecium [13], 4 µg/mL. Further, the MIC with Enterococcus faecalis [15] was 2 µg/mL; in the test with Pseudomonas aeruginosa, above 64 µg/mL; in the test with Enterococcus faecalis [16], 4 µg/mL; with Enterococcus faecium [17], 2 µg/mL; in the test on Staphylococcus aureus [18] it was 0.5 µg/mL. For the same compound, the outcome (in the test on Staphylococcus aureus [3]; in test [14]) was Active. In the test with Staphylococcus aureus [7], the MIC result is “inactive”. For the same compound, in test [8], the Activity entry was “Dose-Dependent Effect”. The compound also yielded an MBC against Staphylococcus aureus [10] of 4 µg/mL. The fold change (FC) with Staphylococcus aureus [11] was found to be 2.

In general, MIC refers to the lowest concentration that inhibits growth of the organism. By MBC is commonly meant the smallest concentration meeting the test's criterion for killing. High values mean less potent killing, low ones more potent killing.
